Source: ChEMBL document CHEMBL5705888, “Substrate specificity and inhibitors of LRRK2, a protein kinase mutated in Parkinson's disease” (Biochem J, 2009)
Active and inactive are the calls of the source. The calls are words filed in the database; no cut-off is given here.

Key:
[1] = molecular target: Tyrosine-protein kinase CSK (Homo sapiens) (UniProt P41240); test: Residual activity of CSK (unknown origin) at 10 uM incubated for 30 mins in presence of [gamma-33P]ATP by multidrop micro reagent based assay relative to control
[2] = molecular target: Insulin-like growth factor 1 receptor (Homo sapiens) (UniProt P08069); test: Inhibition of IGF-1R (unknown origin) at 10 uM incubated for 30 mins in presence of [gamma-33P]ATP by multidrop micro reagent based assay relative to control
[3] = molecular target: Ribosomal protein S6 kinase beta-1 (Homo sapiens) (UniProt P23443); test: Residual activity of S6K1 (unknown origin) at 10 uM incubated for 30 mins in presence of [gamma-33P]ATP by multidrop micro reagent based assay relative to control
Ribosomal protein S6 kinase beta-1 (Homo sapiens), sequence (P23443 whole entry, looked up): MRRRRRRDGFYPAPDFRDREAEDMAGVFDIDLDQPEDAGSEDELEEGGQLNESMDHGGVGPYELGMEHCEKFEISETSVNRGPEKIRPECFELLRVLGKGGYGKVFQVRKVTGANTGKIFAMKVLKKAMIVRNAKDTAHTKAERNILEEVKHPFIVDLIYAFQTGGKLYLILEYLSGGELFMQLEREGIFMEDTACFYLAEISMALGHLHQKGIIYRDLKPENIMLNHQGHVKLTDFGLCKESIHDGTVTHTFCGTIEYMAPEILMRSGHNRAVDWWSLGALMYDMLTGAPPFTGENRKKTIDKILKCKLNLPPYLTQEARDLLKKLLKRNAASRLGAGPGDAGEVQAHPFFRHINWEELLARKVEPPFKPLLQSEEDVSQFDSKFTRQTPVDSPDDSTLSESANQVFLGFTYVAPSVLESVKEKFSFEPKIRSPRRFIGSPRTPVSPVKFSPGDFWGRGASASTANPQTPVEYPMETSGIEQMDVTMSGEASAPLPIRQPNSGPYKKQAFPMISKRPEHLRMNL

[4] = molecular target: Mitogen-activated protein kinase 3 (Homo sapiens) (UniProt P27361); test: Inhibition of ERK1 (unknown origin) at 10 uM incubated for 30 mins in presence of [gamma-33P]ATP by multidrop micro reagent based assay relative to control; values are per cent of control
Mitogen-activated protein kinase 3 (Homo sapiens), sequence (P27361 whole entry): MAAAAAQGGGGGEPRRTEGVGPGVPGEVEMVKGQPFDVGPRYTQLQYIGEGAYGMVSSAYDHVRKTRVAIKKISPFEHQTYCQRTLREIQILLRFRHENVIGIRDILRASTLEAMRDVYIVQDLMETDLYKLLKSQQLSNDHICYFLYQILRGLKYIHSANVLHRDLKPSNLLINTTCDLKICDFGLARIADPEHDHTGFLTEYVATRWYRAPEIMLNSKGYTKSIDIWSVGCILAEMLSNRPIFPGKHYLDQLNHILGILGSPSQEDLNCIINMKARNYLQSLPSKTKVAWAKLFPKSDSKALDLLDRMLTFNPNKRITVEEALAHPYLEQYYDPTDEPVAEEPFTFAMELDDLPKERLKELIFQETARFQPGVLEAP

[5] = molecular target: Mitogen-activated protein kinase kinase kinase 11 (Homo sapiens) (UniProt Q16584); test: Inhibition of MLK3 (unknown origin) at 10 uM incubated for 30 mins in presence of [gamma-33P]ATP by multidrop micro reagent based assay relative to control
[6] = molecular target: SRSF protein kinase 1 (Homo sapiens) (UniProt Q96SB4); test: Inhibition of SRPK1 (unknown origin) at 10 uM incubated for 30 mins in presence of [gamma-33P]ATP by multidrop micro reagent based assay relative to control; values are per cent of control
[7] = molecular target: Serine/threonine-protein kinase pim-3 (Homo sapiens) (UniProt Q86V86); test: Inhibition of PIM3 (unknown origin) at 10 uM incubated for 30 mins in presence of [gamma-33P]ATP by multidrop micro reagent based assay relative to control; values are per cent of control
[8] = molecular target: RAC-beta serine/threonine-protein kinase (Homo sapiens) (UniProt P31751); test: Inhibition of PKBbeta (unknown origin) at 10 uM incubated for 30 mins in presence of [gamma-33P]ATP by multidrop micro reagent based assay relative to control; values are per cent of control
[9] = molecular target: Maternal embryonic leucine zipper kinase (Homo sapiens) (UniProt Q14680); test: Inhibition of MELK (unknown origin) at 10 uM incubated for 30 mins in presence of [gamma-33P]ATP by multidrop micro reagent based assay relative to control; values are per cent of control
Maternal embryonic leucine zipper kinase (Homo sapiens), sequence (Q14680 whole entry, looked up): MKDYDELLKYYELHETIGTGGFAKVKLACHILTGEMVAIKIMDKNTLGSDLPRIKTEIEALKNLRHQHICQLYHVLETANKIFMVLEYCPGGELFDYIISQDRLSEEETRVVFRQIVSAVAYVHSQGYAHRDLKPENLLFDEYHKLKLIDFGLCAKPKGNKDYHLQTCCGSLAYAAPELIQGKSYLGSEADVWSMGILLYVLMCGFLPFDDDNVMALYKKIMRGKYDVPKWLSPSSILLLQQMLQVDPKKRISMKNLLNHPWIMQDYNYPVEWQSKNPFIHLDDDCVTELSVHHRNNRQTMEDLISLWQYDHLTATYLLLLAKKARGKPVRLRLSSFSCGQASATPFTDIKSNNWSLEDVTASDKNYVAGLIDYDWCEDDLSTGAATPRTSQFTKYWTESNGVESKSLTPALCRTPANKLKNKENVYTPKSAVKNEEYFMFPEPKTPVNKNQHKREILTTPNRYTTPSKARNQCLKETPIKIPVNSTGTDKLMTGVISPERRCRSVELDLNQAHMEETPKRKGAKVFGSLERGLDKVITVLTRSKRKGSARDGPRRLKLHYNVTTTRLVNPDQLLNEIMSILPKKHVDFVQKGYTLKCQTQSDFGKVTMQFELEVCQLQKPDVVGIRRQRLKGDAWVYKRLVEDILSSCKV

[10] = molecular target: T1, MAP kinase-activated protein kinase 5 (Homo sapiens) (UniProt Q8IW41); test: Inhibition of PRAK (unknown origin) at 10 uM incubated for 30 mins in presence of [gamma-33P]ATP by multidrop micro reagent based assay relative to control; values are per cent of control
T1 sequence (whole entry): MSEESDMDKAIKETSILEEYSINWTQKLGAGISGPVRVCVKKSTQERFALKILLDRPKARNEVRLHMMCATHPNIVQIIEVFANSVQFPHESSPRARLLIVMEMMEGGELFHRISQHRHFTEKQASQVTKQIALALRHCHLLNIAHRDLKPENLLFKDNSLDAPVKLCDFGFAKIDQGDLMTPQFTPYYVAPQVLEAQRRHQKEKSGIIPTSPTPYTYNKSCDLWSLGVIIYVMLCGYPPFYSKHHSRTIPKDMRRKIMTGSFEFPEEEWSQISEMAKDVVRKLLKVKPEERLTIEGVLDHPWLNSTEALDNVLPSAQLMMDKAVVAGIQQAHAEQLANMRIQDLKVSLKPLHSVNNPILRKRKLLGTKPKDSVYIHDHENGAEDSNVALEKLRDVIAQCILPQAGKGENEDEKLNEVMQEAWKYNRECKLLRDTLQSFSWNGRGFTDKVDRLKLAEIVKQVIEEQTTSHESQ

[11] = molecular target: T2, Dual specificity tyrosine-phosphorylation-regulated kinase 3 (Homo sapiens) (UniProt O43781); test: Inhibition of DYRK3 (unknown origin) at 10 uM incubated for 30 mins in presence of [gamma-33P]ATP by multidrop micro reagent based assay relative to control
T2 sequence (whole entry): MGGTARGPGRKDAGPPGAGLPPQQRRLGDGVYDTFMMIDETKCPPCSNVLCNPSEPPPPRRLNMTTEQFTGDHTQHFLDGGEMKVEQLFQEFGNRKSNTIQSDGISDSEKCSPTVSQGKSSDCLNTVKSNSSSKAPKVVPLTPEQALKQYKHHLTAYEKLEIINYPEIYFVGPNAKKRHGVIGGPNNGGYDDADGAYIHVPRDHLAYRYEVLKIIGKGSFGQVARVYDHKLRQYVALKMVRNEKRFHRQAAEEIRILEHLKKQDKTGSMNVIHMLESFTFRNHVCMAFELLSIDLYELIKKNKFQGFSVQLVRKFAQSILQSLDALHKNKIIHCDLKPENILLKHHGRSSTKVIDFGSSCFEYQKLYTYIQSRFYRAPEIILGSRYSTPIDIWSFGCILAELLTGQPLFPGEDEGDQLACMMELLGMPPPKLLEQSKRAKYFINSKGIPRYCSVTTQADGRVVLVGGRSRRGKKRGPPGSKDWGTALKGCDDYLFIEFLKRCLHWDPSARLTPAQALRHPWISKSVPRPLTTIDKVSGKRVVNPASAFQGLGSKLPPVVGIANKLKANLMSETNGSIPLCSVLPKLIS

[12] = molecular target: Leucine-rich repeat serine/threonine-protein kinase 2 (Homo sapiens, UniProt Q5S007, G2019S); test: Inhibition of GST-tagged LRRK2 G2019S mutant (1326 to 2527 residues) (unknown origin) in presence of ATP
Leucine-rich repeat serine/threonine-protein kinase 2 (Homo sapiens, UniProt Q5S007, G2019S), sequence (Q5S007 whole entry G2019S, the tested form may be a part): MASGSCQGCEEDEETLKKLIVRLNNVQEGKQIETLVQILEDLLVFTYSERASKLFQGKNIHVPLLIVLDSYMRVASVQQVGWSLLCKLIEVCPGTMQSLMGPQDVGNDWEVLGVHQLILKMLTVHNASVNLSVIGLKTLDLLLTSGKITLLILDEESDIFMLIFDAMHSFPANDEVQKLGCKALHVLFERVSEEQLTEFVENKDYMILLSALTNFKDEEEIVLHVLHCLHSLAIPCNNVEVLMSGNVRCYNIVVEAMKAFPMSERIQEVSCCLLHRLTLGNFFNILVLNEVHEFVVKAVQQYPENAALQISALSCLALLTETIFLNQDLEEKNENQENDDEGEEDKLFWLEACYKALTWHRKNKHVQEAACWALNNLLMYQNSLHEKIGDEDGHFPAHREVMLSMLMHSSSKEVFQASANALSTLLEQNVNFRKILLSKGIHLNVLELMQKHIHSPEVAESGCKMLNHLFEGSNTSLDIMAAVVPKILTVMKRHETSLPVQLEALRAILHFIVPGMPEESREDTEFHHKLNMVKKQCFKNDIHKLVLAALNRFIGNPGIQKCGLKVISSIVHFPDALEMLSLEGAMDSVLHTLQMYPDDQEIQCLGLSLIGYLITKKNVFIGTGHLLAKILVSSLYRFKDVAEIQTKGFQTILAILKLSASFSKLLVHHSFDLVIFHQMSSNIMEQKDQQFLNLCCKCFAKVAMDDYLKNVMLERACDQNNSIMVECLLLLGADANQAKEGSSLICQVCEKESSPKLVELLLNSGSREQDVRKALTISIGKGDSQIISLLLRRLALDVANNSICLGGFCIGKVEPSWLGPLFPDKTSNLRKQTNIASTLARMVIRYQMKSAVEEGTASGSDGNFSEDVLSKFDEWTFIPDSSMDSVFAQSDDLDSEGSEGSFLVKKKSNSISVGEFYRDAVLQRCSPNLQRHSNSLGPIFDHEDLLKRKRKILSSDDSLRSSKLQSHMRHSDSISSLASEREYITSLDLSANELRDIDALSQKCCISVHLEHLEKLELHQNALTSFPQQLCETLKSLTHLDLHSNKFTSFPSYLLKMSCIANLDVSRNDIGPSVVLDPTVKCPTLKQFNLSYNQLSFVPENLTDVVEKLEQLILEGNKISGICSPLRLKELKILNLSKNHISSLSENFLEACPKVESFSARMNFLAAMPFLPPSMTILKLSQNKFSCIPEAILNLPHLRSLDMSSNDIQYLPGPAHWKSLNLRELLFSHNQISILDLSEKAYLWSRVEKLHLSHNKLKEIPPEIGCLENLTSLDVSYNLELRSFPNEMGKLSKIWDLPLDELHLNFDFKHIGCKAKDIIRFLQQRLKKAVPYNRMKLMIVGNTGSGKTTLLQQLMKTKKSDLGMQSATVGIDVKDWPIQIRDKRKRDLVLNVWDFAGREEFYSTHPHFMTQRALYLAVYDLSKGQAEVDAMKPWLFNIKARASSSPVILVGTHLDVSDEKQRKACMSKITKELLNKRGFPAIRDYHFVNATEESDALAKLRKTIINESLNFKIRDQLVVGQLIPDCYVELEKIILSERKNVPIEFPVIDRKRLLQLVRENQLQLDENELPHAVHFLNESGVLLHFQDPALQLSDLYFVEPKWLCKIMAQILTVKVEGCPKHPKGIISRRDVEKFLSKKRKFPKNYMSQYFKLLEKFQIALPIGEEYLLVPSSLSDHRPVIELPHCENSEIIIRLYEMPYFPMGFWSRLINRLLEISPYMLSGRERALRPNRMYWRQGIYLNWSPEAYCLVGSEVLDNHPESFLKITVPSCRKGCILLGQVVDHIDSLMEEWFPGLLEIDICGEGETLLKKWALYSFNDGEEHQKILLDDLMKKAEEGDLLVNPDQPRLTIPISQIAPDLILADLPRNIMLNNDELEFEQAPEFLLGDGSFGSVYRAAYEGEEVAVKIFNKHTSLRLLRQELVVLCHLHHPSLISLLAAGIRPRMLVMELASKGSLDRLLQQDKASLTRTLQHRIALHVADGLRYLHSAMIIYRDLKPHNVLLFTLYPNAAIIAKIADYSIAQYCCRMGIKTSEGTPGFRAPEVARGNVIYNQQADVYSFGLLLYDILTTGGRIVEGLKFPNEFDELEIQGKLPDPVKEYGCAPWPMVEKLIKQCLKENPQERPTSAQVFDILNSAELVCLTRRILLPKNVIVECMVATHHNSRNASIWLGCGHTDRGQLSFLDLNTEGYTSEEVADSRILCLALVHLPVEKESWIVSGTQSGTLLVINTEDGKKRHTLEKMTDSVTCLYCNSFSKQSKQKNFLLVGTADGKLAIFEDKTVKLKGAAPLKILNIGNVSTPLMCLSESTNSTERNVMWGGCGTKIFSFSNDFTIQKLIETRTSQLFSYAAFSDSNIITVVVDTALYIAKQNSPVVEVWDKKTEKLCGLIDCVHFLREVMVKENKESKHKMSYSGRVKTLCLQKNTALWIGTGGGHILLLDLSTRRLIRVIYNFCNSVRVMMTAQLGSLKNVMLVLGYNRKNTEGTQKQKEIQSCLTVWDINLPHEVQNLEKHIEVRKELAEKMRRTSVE

[13] = molecular target: Leucine-rich repeat serine/threonine-protein kinase 2 (Homo sapiens, UniProt Q5S007); test: Inhibition of LRRK2 in human HEK293 cells assessed as inhibition of ERM phosphorylation at 10 uM incubated for 1 hr using LRRKtide as substrate in presence of sunitinib by immunoblot analysis; assay type: cell-based
Leucine-rich repeat serine/threonine-protein kinase 2 (Homo sapiens, UniProt Q5S007), sequence (Q5S007 whole entry): as the sequence (Q5S007 whole entry G2019S, the tested form may be a part) above, with S2019G counted along it
Procedure, shortened: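 SDS lysates were run on 4–12% gels and immunoblotted for ERM phosphorylation with pan-phospho-ERM antibody (1 μg/ml, with 10 μg/ml LRRKtide in blocking milk/TBST).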

[14] = molecular target: Serine/threonine-protein kinase 26 (Homo sapiens) (UniProt Q9P289); test: Inhibition of MST4 (unknown origin) at 1 uM incubated for 30 mins in presence of [gamma-33P]ATP by multidrop micro reagent based assay relative to control
Serine/threonine-protein kinase 26 (Homo sapiens), sequence (Q9P289 2-416 limits assumed): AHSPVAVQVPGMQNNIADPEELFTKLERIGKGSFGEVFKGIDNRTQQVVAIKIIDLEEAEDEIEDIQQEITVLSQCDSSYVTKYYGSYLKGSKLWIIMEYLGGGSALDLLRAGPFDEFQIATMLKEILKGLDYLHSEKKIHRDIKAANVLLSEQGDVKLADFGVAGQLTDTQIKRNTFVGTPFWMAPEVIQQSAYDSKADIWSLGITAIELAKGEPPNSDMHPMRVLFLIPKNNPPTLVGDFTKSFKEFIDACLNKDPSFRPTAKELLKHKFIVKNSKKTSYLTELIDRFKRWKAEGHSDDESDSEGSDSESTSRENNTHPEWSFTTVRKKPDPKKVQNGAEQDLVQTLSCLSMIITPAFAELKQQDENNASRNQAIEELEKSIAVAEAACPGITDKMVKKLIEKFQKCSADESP

[15] = molecular target: Misshapen-like kinase 1 (Homo sapiens) (UniProt Q8N4C8); test: Inhibition of MINK1 (unknown origin) at 0.1 uM incubated for 30 mins in presence of [gamma-33P]ATP by multidrop micro reagent based assay relative to control

SMILES: C[C@@H](N)[C@H]1CC[C@H](C(=O)Nc2ccncc2)CC1
- residual activity [1]: 104%
- inhibition [2]: 99%
- residual activity [3]: 70%
- residual activity [4]: 92%
- inhibition [5]: 110%
- residual activity [6]: 65%
- residual activity [7]: 87%
- residual activity [8]: 105%
- residual activity [9]: 79%
- residual activity [10]: 88%
- inhibition [11]: 100%

SMILES: Cc1cncc2cccc(S(=O)(=O)N3CCCNC[C@@H]3C)c12
- IC50 [12]: 104 nM

SMILES: CC1=C(C(=O)Nc2cc3cn[nH]c3cc2F)C(c2ccc(C(F)(F)F)cc2)CC(=O)N1 (stereo not given)
- inhibition [13]: inactive
- residual activity [14]: 70%

SMILES: CCN(CC)CCNC(=O)c1c(C)[nH]c(/C=C2\C(=O)Nc3ccc(F)cc32)c1C
- inhibition [15]: 46%
